Experimental data: ChEMBL document CHEMBL2331456, “Isobutylhydroxyamides from the pericarp of Nepalese Zanthoxylum armatum inhibit NF1-defective tumor cell line growth” (J Nat Prod, 2013)
Activity calls are given as the source filed them. The calls are words filed in the database; no cut-off is given here.

What was measured:
[1] = Cytotoxicity against mouse Nf1-/-;Trp53-/- KR158 cells assessed as cell viability at 2 ug/ml after 2 days by red luminescence assay relative to control; assay type: cell-based; conditions: read-out: Activity
Procedure, shortened: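 Nf1−/−;Trp53−/− KR158 mouse astrocytoma cells carry a CMV-promoter luciferase that gives red luminescence in all living cells. Cells were plated at 1000 cells/well and allowed to attach (≥4 h), then compounds were added. Luminescence was read with ChromoGlo reagent 2 d later. Loss of viability compares treated cells in growth media with […].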

[2] = Growth inhibition of mouse Nf1-/-;Trp53-/- KR158 cells assessed as green luminescence at 2 ug/ml after 2 days; assay type: functional; conditions: KR158, 48 h, read-out: GI
Procedure, shortened: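 KR158 Nf1−/−;Trp53−/− astrocytoma cells carry a human E2F1-promoter luciferase that gives green luminescence only in actively dividing cells. Cells were seeded at 1000 cells/well, and compounds were added after ≥4 h attachment. Green luminescence was read with ChromoGlo reagent after 2 d. Growth inhibition compares treated cells with vehicle-treated cells, both in growth media.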

NCI60 = experiment: Cytotoxicity against human NCI60 cells at 10 uM; assay type: functional, cell-based

For `CC(=O)/C=C/C=C/C(O)CC/C=C/C(=O)NCC(C)(C)O` (stereo not drawn), the viability at 48 h, 2 ug/ml [1] was 75% and the inhibition of growth at 2 µg/mL [2] was 52%.

`C[C@H]1C=C[C@@H](/C=C/CC/C=C/C(=O)NCC(C)(C)O)OO1` [TIMURAMIDE B] gave a viability at 48 h, 2 ug/ml [1] of 65% and an inhibition of growth at 2 µg/mL [2] of 13%.

With `CC(C)(O)CNC(=O)/C=C/CC/C=C\C=C\C(=O)O` [TIMURAMIDE C] the viability at 48 h, 2 ug/ml [1] was 66%, the Activity (NCI60) was “inactive” and the inhibition of growth at 2 µg/mL [2] was 47%.

In the case of `C/C=C/C=C/C=C/CC/C=C/C(=O)NCC(C)(C)O`, the viability at 48 h, 2 ug/ml [1] is reported as 56% and the inhibition of growth at 2 µg/mL [2] is reported as 65%.

`C[C@H](O)[C@H](O)/C=C/C=C\CC/C=C/C(=O)NCC(C)(C)O` gave a viability at 48 h, 2 ug/ml [1] of 79% and an inhibition of growth at 2 µg/mL [2] of 31%.

With `C[C@H]1C=C[C@@H](/C=C\CC/C=C/C(=O)NCC(C)(C)O)OO1` [TIMURAMIDE A] the viability at 48 h, 2 ug/ml [1] was 97%, the Activity (NCI60) was “inactive” and the inhibition of growth at 2 µg/mL [2] was 38%.

`CC(O)/C=C/C=C/C(O)CC/C=C/C(=O)NCC(C)(C)O` (stereo not drawn) showed a viability at 48 h, 2 ug/ml [1] of 67% and an inhibition of growth at 2 µg/mL [2] of 41%.

Work on `C/C=C/C=C/C=C\CC/C=C/C(=O)NCC(C)(C)O` yielded a viability at 48 h, 2 ug/ml [1] of 106% and an inhibition of growth at 2 µg/mL [2] of 53%.

`C[C@@H](O)[C@H](O)/C=C/C=C\CC/C=C/C(=O)NCC(C)(C)O` gave a viability at 48 h, 2 ug/ml [1] of 66% and an inhibition of growth at 2 µg/mL [2] of 56%.

With `CC(C)(O)CNC(=O)/C=C/CCC(=O)O` [TIMURAMIDE D] the viability at 48 h, 2 ug/ml [1] was 70%, the Activity (NCI60) was “inactive” and the inhibition of growth at 2 µg/mL [2] was 42%.
